A selection: hits, their analogues and other compounds. The true share with any hit is near 2.1%.
MIN6 prolif = inducers of MIN6 beta-cell proliferation, primary screen, ATP luminescence, uHTS. MIN6 cells proliferation, ATPlite luminescence, 48 h; cells starved in 0.2% serum; 100% = growth in 10% serum. proliferation, % at 10 µM. 0.29% of 330,000 active;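 active means compounds whose signal lies at least 3.5 SD above the mean of all wells on their plate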;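 further: 0% = DMSO-treated cells in low-serum medium and 100% = 10% serum control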
UCH37 inh = inhibitors of human UCH37 deubiquitinase, primary screen, biochemical, Ub-AMC cleavage, fluorescence | Ubiquitin carboxyl-terminal hydrolase isozyme L5 (Homo sapiens), Q9Y5K5 | purified proteasome/UCH37 | inhibition, % (no concentration beside the values) | 0.33% of 330,000 active | AID 588478, 2011;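 active means mean inhibition over replicate wells above about 20%, limit read from the data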;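 further: 0% = compound-free wells with enzyme and 100% = wells lacking proteasome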
Target sequence (Q9Y5K5 whole entry, looked up): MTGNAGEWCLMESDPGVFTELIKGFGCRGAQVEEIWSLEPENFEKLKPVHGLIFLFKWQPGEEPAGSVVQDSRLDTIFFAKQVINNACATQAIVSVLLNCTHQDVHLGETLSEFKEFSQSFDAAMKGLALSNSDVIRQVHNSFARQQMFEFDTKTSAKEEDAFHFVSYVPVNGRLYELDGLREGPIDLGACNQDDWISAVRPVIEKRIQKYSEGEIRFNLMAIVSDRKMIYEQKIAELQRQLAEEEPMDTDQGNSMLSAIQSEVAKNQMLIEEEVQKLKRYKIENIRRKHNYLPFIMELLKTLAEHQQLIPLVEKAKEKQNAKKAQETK
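Signal – fluorescence, ex 355 nm, em 460 nm · System – Proteasome-bound UCH37 · Input – 0.15 nM proteasome as dispensed · Timing – 30 min preincubation with enzyme, 25 min cleavage at room temperature · Read-out basis – percent inhibition of cleavage signal versus uninhibited and no-proteasome wells · Medium – Tris-HCl pH 7.4 with ATP-MgCl2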
iPSC survival up = enhancers of single-cell hiPSC survival, primary screen, ATPlite luminescence; survival enhancement, % at 20 µM; 0.044% of 360,000 active; 100% = ROCK inhibitor wells, 0% = DMSO; AID 602274, 2012; in the data active means survival enhancement above about 18%;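 further: cells exposed to compounds for 16 hours before the ATP read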
CRFR2-BP ag = agonists of CRF-BP/CRF-R2 complex, primary screen, cell-based, HEK293, calcium dye fluorescence, uHTS; 0.46% of 350,000 active; CRF-binding protein / CRF receptor 2 complex (human); calcium dye fluorescence (FLIPR); percent of saturating CRF peptide response; activation, % at 13.2 µM; AID 588473, 2011;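 active means activation of at least 50%, plus an integration ratio under a set limit after plate pattern correction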;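 further: plate controls were neutral control wells without compound for no effect and CRF at EC100 for full effect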
H9c2 protect = cardioprotection against H2O2-induced cell death, primary screen, uHTS, H9c2 cells, ATPLite luminescence; 0.63% of 360,000 active; AID 588492, 2011; protection from H2O2 cell death, % at 20 µM; H9c2 cardiomyocytes, H2O2 injury protection, 2 h;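 active means compounds giving at least 50% protection of heart cells from peroxide-induced death in the single-dose screen, raw or plate-pattern-corrected value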;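 further: 0% = DMSO wells with peroxide and 100% = DMSO wells without peroxide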
CRFBP-R2 block = antagonists of CRF-BP/CRF-R2 complex, primary screen, cell-based, HEK293, calcium dye fluorescence, uHTS; inhibition, % at 11.8 µM; 0.59% of 350,000 active; CRF-induced calcium fluorescence; AID 588475, 2011;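 active means inhibition of the ligand-induced calcium signal above about 50% at the single tested concentration, limit read from the data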
Active calls of the source: *; i = inactive; / = not tested or not shown.

SMILES	MIN6 prolif	UCH37 inh	iPSC survival up	CRFR2-BP ag	H9c2 protect	CRFBP-R2 block
CC1(C)c2[nH]c3ccccc3c2C[C@H]2C(=O)N(Cc3ccccc3)C(=O)N21	-3	-3	4	0	-3	60*
CC1CCN(C(=O)CSc2nc3ccccc3c(=O)[nH]2)CC1	1	0	-1	-3	44	17
COc1ccc(-c2n[nH]c(=S)n2N=Cc2cccn2C)cc1	/	6	/	/	/	/
CCCCC(=O)Nc1ccc(C(=O)Nc2ccc(OC)cc2[N+](=O)[O-])cc1	1	2	0	117*	-5	-165
COc1cc(OC)cc(C(=O)N/N=C/c2ccc(OC)c(COc3ccc(F)cc3)c2)c1	-3	/	-4	62*	4	-45
Cc1nc2ccccc2c2oc(C(=O)NC3CC3)cc12	2	4	-1	3	16	-21
O=C(Nc1scc(-c2ccc(Br)cc2)c1C(=O)O)c1ccccc1F	-1	2	0	0	0	56*
N#C/C(=C\c1ccc2c(c1)OCO2)C(N)=S	0	4	0	1	2	5
Cc1ccccc1Cn1nc(C)c(NC(=O)c2cc(-c3ccco3)on2)c1C	-2	2	0	-1	-12	10
CCCNC(=O)c1ccc2c(=O)c(O)c(-c3ccc(C)cc3)[nH]c2c1	-8	-45	-3	15	54*	-26
CC(=O)c1ccc(N2CCN(C(=O)c3cc(-c4cccnc4)nc4ccc(Br)cc34)CC2)cc1	-5	10	1	14	53*	-32
O=C(NNC(=O)c1ccc(S(=O)(=O)N2CCCCC2)cc1)c1ccccc1	-2	4	0	-1	2	-21
COC(=O)c1cc(OC)c(OC)cc1NC(=O)CCc1ccc(C)o1	1	1	3	-3	0	-3
CC(=O)N1CCOc2ccc(S(=O)(=O)N3CCC(C(=O)NCc4ccc(Cl)cc4)CC3)cc21	/	/	2	0	0	3
Cc1ccc2nc(/C(C#N)=C/c3ccc(O)c(O)c3)[nH]c2c1	-2	/	0	39	71*	-75
CCCCn1c(=O)[nH]c2nc3cc(NC(C)=O)ccc3nc2c1=O	-3	-21	-1	22	22	-6
O=C(c1nc2n(n1)C(c1ccc(Cl)cc1)C=C(c1ccccc1)N2)N1CCOCC1 (stereo unspecified)	1	-30	-2	97*	25	-7
Clc1ccc(-c2ccc(C=Nc3ccc(N4CCOCC4)cc3)o2)c(Cl)c1	-5	3	0	210*	2	-330
N#CC1=C(N)SC(N)=C(C#N)C1Cc1ccccc1	-2	-2	0	47	-1	-42
CSc1nc2ccc(S(=O)(=O)Nc3c(C)n(C)n(-c4ccccc4)c3=O)cc2s1	0	5	3	-4	106*	-15
CC(=O)C(=NNc1cccc(C)c1)N1CCOCC1	/	13	/	/	/	/
Nc1nonc1-n1nnc(C(=O)NN=Cc2ccccc2O)c1CN1CCCC1	/	3	/	/	/	/
Oc1c(Br)cc(Br)cc1/C=N/c1nc2c(s1)CCCC2	-6	/	3	25	59*	0
C=CCN1C(c2ccc(Br)cc2)=CS/C1=C(/C#N)c1nnc(N2CCOCC2)n1-c1ccccc1	-3	10	1	0	16	11
O=C1/C(=C/c2ccc(O)cc2)SC(=S)N1Cc1cccnc1	-2	/	-1	107*	-7	-51
SMILES	MIN6 prolif	UCH37 inh	iPSC survival up	CRFR2-BP ag	H9c2 protect	CRFBP-R2 block
O=C(Nc1nccs1)c1cccc(N2C(=O)C3C4C=CC(C4)C3C2=O)c1 (stereo unspecified)	-1	29*	-1	0	13	8
CCc1nnc(NS(=O)(=O)c2ccc(N=Cc3c(C)[nH]n(-c4cccc(Cl)c4)c3=O)cc2)s1	0	7	4	-1	-12	51*
CC(=NNC(=O)c1ccc(C)s1)c1cccc(NC(=O)c2ccoc2C)c1	/	8	/	/	/	/
CCOC(=O)NC(O)C(=O)c1cccs1 (stereo unspecified)	5.0*	4	6	0	28	65*
CC(Cc1ccccc1)=NNC(=O)c1cc(C(C)(C)C)[nH]n1	/	3	/	/	/	/
CCN(CC(=O)Nc1c(F)cccc1F)C(=O)CCNS(=O)(=O)c1ccccc1C(F)(F)F	3	1	1	-1	-3	17
Cc1ccc(CN2CCN(CC(=O)NCCCN3CCN(c4ccc(F)cc4)CC3)C2=O)cc1	-3	3	-2	-2	-11	2
NC(=NO)c1ccc(N2CCN(c3ncccc3C(F)(F)F)CC2)nc1	/	1	/	/	/	/
CCN(CC)c1ccc(/C=C(/C#N)c2nc3ccccc3[nH]2)c(OC(C)C)c1	-4	8	-2	158*	-9	-219
O=C(Nc1ccc(CN2CCOCC2)cc1)c1ccc(-c2cc(Cl)ccc2Cl)o1	-6	-8	2	0	2	-9
CC1(C)CC(=O)C2=C(C1)N(Cc1ccco1)C(=O)C2(O)C(F)(F)F (stereo unspecified)	-1	3	2	-1	10	94*
CCc1nnc(NC(=O)CCC(=O)N2CCN(Cc3cc(Cl)ccc3OC)CC2)s1	0	4	1	1	37	106*
CCOC(=O)CC(C)=NNC(=O)CN(c1ccc(Br)cc1)S(=O)(=O)c1ccccc1	/	5	/	/	/	/
CC(=NNC(=O)C1=NNC(=O)C1C)c1cccs1 (stereo unspecified)	/	7	/	/	/	/
COc1cc(OC)cc(-c2oc3cccnc3c2C#CCCO)c1	4	-13	4	-1	56*	-7
O=C(CC1N=C(Cc2ccccc2)NNC1=O)NN=Cc1ccc([N+](=O)[O-])cc1 (stereo unspecified)	/	10	/	/	/	/
CCC(ONc1ccccc1C(F)(F)F)(C(=O)NN(C)C)c1ccccc1 (stereo unspecified)	-7	-1	0	-1	53*	5
CC(=O)Nc1cc(C(N)=O)c(Cl)cc1Cl	0	-1	-1	-1	0	72*
C[C@H](NC(=O)Nc1ccc2c(c1)OCCO2)C(=O)O	-4	0	1	-1	1	96*
O=[N+]([O-])c1cc(-c2csc(NCCc3nc4cc(C(F)(F)F)ccc4n3CCCO)n2)ccc1Cl	-7	0	-2	-1	-12	-9
CCOc1cc(C=NNC(=O)CN2CCOCC2)ccc1OCc1ccc(F)cc1	/	4	/	/	/	/
CC1(C(=O)Nc2cccc(OC(F)(F)F)c2)Cc2c(-c3ccc(C(N)=O)cc3)ccnc2O1 (stereo unspecified)	/	/	-2	/	56*	/
